Assay results published in ChEMBL document CHEMBL4017530, “Mind the Metal: A Fragment Library-Derived Zinc Impurity Binds the E2 Ubiquitin-Conjugating Enzyme Ube2T and Induces Structural Rearrangements” (J Med Chem, 2017).
Substitutions are numbered along the chain they refer to. Activity calls are given as the source filed them. The rule behind the calls is not given here.

Experiments:
[1] = system: T1, Ubiquitin-conjugating enzyme E2 T (Homo sapiens), Q9NPD8 [C86K,K91R,K95R]; experiment: (§1) Binding affinity to N-terminally 6xHis-Smt3 tagged FANCL RING fused human Ube2T C86K/K91R/K95R mutant expressed in Escherichia coli by ITC method
T1 sequence (whole entry): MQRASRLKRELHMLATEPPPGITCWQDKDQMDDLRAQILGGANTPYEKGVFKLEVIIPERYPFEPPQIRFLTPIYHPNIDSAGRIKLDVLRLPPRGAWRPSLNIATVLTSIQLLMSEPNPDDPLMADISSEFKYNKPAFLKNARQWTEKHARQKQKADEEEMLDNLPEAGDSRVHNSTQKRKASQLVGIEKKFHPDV
Procedure, shortened: (§2)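 Titrations at 25 °C with stirring at 750 rpm in 100 mM Tris pH 8.0, 100 mM NaCl, 0.5 mM TCEP. Protein at approximately 50 μM. Titrant-into-buffer control used to correct for heat of dilution. Each titration repeated at least twice.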

[2] = system: T1, Ubiquitin-conjugating enzyme E2 T (Homo sapiens), Q9NPD8 [C86K,K91R,K95R]; experiment: Binding affinity to N-terminally 6xHis-Smt3 tagged human Ube2T C86K/K91R/K95R mutant expressed in Escherichia coli by DSF method
Procedure, shortened: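 Compound ranged from 5 μM to 5 mM. Samples heated from 25 to 95 °C at 1 °C/min with fluorescence read at each step. Melting temperature shift was the read-out.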

[3] = molecular target: T2, Ubiquitin-conjugating enzyme E2 T (Homo sapiens, UniProt Q9NPD8, C86K/K91R/K95R); experiment: Binding affinity to N-terminally 6xHis-Smt3 tagged human Ube2T C86K/K91R/K95R mutant expressed in Escherichia coli by ITC method; procedure, shortened: as §2
[4] = molecular target: T2, Ubiquitin-conjugating enzyme E2 T; experiment: as §1; procedure, shortened: as §2
[5] = system: T1, Ubiquitin-conjugating enzyme E2 T (Homo sapiens), Q9NPD8 [C86K,K91R,K95R]; experiment: Binding affinity to N-terminally 6xHis-Smt3 tagged Ub fused human Ube2T C86K/K91R/K95R mutant expressed in Escherichia coli at 1.5 mM by ITC method; procedure, shortened: as §2
[6] = system: T1, Ubiquitin-conjugating enzyme E2 T (Homo sapiens), Q9NPD8 [C86K,K91R,K95R]; experiment: Binding affinity to N-terminally 6xHis-Smt3 tagged human Ube2T C86K/K91R/K95R mutant expressed in Escherichia coli in presence of EDTA by ITC method
Procedure, shortened: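 ITC at 25 °C with stirring at 750 rpm, protein approx. 50 μM. Buffer was 100 mM Tris pH 8.0, 100 mM NaCl, 0.5 mM TCEP, plus 2 mM EDTA. Heat of dilution corrected by titrant-into-buffer control. Repeated at least twice.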

[7] = system: T1, Ubiquitin-conjugating enzyme E2 T (Homo sapiens), Q9NPD8 [C86K,K91R,K95R]; experiment: Binding affinity to biotin labeled Ube2T C86K/K91R/K95R mutant (unknown origin) assessed as association and dissociation response at 2 uM by biolayer interferometry analysis
Procedure, shortened: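 Bio-layer interferometry with compound at a lowest tested concentration of 2 μM. Association and dissociation responses were recorded.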

[8] = molecular target: T3, Ubiquitin-conjugating enzyme E2 T (Homo sapiens) (UniProt Q9NPD8); experiment: Binding affinity to human 15N-labelled C-terminal flexible tail lacking Ube2T (1 to 154 residues) (unknown origin) at 500 uM by NMR spectrocopy
T3 sequence (whole entry): T1 sequence (whole entry) with K86C, R91K, R95K
Procedure, shortened: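 [1H-15N]-HSQC spectra recorded on 50 μM 15N-Ube2T ΔC (residues 1-154) with compound added at 100, 300 and 500 μM. Read-out was weakening or loss of resonance peaks compared with the apo spectrum.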

[9] = molecular target: T3, Ubiquitin-conjugating enzyme E2 T (Homo sapiens); experiment: Reversible binding affinity to human 15N-labelled C-terminal flexible tail lacking Ube2T (1 to 154 residues) at 100 to 500 uM measured after overnight dialysis by NMR spectrocopy
Procedure, shortened: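 HSQC on 50 μM 15N-Ube2T ΔC with compound at 100, 300 and 500 μM. Compound was then removed by overnight dialysis in 50 mM potassium phosphate pH 6.8, 85 mM NaCl, 1 mM DTT. HSQC recorded again and compared with the apo peak positions.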

[10] = molecular target: Ubiquitin-like modifier-activating enzyme 1 (Homo sapiens) (UniProt P22314); experiment: Inhibition of recombinant human E1 charging with ubiquitin at 20 to 100 uM after 10 mins in presence of ATP by coomassie staining based SDS PAGE analysis
Sequence of Ubiquitin-like modifier-activating enzyme 1 (Homo sapiens) (P22314 whole entry, looked up): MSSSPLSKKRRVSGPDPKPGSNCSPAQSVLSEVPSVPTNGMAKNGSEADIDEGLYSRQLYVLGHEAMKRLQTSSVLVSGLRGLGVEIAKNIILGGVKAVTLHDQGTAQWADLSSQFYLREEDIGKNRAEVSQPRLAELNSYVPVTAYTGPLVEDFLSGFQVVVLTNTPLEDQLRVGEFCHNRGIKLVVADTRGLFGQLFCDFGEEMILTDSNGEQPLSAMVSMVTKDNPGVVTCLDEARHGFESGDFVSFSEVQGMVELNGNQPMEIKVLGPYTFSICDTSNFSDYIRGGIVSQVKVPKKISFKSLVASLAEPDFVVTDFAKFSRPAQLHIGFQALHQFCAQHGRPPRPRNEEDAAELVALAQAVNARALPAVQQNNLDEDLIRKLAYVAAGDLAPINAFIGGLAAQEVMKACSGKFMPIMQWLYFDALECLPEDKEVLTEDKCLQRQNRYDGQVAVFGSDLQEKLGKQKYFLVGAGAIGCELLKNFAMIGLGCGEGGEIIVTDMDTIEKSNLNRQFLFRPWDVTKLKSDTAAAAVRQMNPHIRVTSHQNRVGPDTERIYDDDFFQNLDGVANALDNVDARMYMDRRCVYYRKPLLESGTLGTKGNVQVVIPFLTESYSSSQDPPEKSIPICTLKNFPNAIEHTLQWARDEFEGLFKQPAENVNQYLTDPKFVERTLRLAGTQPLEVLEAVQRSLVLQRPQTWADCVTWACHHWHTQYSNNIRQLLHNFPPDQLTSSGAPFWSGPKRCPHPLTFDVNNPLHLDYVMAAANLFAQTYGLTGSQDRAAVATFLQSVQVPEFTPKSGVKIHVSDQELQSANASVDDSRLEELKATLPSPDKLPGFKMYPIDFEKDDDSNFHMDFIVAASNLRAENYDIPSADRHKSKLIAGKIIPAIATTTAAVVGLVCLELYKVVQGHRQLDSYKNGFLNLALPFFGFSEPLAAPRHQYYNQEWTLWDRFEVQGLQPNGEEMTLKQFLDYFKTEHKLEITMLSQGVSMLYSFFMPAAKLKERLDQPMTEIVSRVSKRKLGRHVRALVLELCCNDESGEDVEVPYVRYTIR

| SMILES | Activity [1] | Activity [2] | other results |
| --- | --- | --- | --- |
| CC1CCCN1c1ccc(C(=N)N)cn1 (stereo not drawn) | inactive | inactive | – |
| Cc1cc(C)n(-c2ccc(C(=N)N)cn2)n1 | – | Dose-dependent effect | Kd [3]: 17.7 µM; Kd [4]: 21.3 µM; Activity [5]: inactive; Activity [6]: inactive; Activity [7]: Active; Activity [8]: Active; Activity [9]: Active; inhibition [10]: inactive |
| [Cl-].[Cl-].[Zn+2] [ZINC CHLORIDE] | – | – | Kd [3]: 15.7 µM |
| N=C(N)c1ccc(-n2cccn2)nc1 | – | Dose-dependent effect | – |

Now from value to compound, other results behind:

| Activity [1] | Activity [2] | SMILES | other results |
| --- | --- | --- | --- |
| inactive | inactive | CC1CCN(c2ccc(C(=N)N)cn2)C1 (stereo not drawn) | – |
| – | Dose-dependent effect | N=C(N)c1ccc(N2CCCC2)nc1 | – |
| inactive | inactive | N=C(N)c1ccc(N2CCCCC2)nc1 | – |
